The results in this text go back to ChEMBL document CHEMBL1158062, “Cyclopentenones, scaffolds for organic syntheses produced by the endophytic fungus mitosporic dothideomycete sp. LRUB20” (J Nat Prod, 2006).

In brackets after ≈: the same amount, converted by molar mass. Activity calls are given as the source filed them. No cut-off for these calls is given here.

The test system of series [1] is BC. In words: Cytotoxicity against BC cells at 50 ug/ml by SRB assay. It is filed as functional, cell-based. A general note: The SRB assay estimates cell density from bound dye.
In series [2] the test system is Vero. In words: Cytotoxicity against african green monkey Vero cells at 50 ug/ml by SRB assay. It is filed as cell-based. The settings on record: chlorocebus sabaeus.
Series [3] relates to NCI-H187. In words: Cytotoxicity against human NCI-H187 cells at 50 ug/ml by SRB assay. The format is functional, cell-based.
The subject of series [4] is KB. In words: Cytotoxicity against human KB cells at 50 ug/ml by SRB assay. The format is functional, cell-based.
The subject of series [5] is Mycobacterium tuberculosis. The series can be described thus: Antimycobacterial activity against Mycobacterium tuberculosis H37Ra by microplate alamar blue assay. It is filed as functional. Summed up:
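M. tuberculosis H37Ra grown in Middlebrook 7H9 broth and tested in a microplate Alamar Blue assay, with MIC as the read-out. Isoniazid and kanamycin sulfate were run as standard drugs.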
Background: Alamar Blue is a resazurin reagent that responds to reducing activity.

For series [6], the system named is Vero. In words: Cytotoxicity against african green monkey Vero cells by SRB assay. It is filed as cell-based. The settings on record: chlorocebus sabaeus. Summed up:
(§1)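 Colorimetric cytotoxicity read-out following the Skehan method, run on Vero, KB, NCI-H187 and BC cell lines, with ellipticine included as the reference compound; result reported as IC50.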

Series [7] has as its system KB. In words: Cytotoxicity against human KB cells by SRB assay. It is filed as functional, cell-based. A digest of the protocol: as §1
For series [8], the system named is BC. In words: Cytotoxicity against BC cells by SRB assay. It is filed as functional, cell-based. A digest of the protocol:
as §1

Series [9] concerns NCI-H187. In words: Cytotoxicity against human NCI-H187 cells by SRB assay. It is filed as functional, cell-based. A digest of the protocol:
as §1

One may read the MIC as the lowest concentration found to suppress growth. Take `CC1=C(CO)C(=O)CC1`: the outcome in the series with BC [1], with NCI-H187 [3] and in the series on KB [4] was inactive. Also, the Activity result in the series with Vero [2] is recorded as “Not Active”. Further, 200 µg/mL (≈ 1590 µM) was the least that counted as inhibitory in [5] (MIC).

Take `CC1=C(CO)/C(=N/Nc2ccc([N+](=O)[O-])cc2[N+](=O)[O-])CC1`: the outcome with BC [1], with NCI-H187 [3] and with KB [4] was inactive. In addition, the Activity result with Vero [2] is on record as “Not Active”.

As usually defined, the IC50 is the concentration that inhibits the measured activity by half. Regarding `C[C@@H]1CC/C(=N\Nc2ccc([N+](=O)[O-])cc2[N+](=O)[O-])[C@@H]1CO`, the IC50 with Vero [6] was found to be 21.7 µg/mL (≈ 70.4 µM). Besides, 200 µg/mL (≈ 649 µM) was the least that counted as inhibitory in series [5] (MIC). The result with KB [7], in the series on BC [8] and in the series with NCI-H187 [9] was inactive.

With `COC(=O)c1cc(O)cc(OC)c1Oc1cc(C)cc(O)c1C(=O)O` [ASTERRIC ACID], the outcome with BC [1], in the series with NCI-H187 [3] and with KB [4] was inactive. Also, the Activity entry with Vero [2] is “Not Active”. In series [5], this compound gave an MIC of 200 µg/mL (≈ 574 µM).
